Measured values: BindingDB's records for doi:10.1021/acs.jmedchem.9b01547 (University of Oxford, 2020)
pEC50: −log10 of the molar value.

How the values were obtained:
[1] = molecular target: T1, Utrophin (Homo sapiens, UniProt P46939); experiment: Activation of human utrophin-1 in mouse mdx myoblasts by H2K-mdx utrnA-luc assay
Procedure, shortened: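 Firefly luciferase reporter gene assay in H2K-mdx utrnA-luc cells (mouse mdx myoblasts carrying a human muscle-specific utrophin A promoter). EC50 from non-linear regression curve fit of 2 biological replicates, 3 technical replicates each.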

[2] = molecular target: T1, Utrophin; experiment: Activation of human utrophin-1 in iDMD cells by HTRF assay
Procedure, shortened: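 HTRF quantification of human utrophin protein in lysates of treated iDMD cells, read at 620 and 665 nm emission; top concentration 10 μM. EC50 by non-linear regression curve fit from 2 biological replicates, each with 3 technical replicates.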

T1 sequence (P46939 whole entry): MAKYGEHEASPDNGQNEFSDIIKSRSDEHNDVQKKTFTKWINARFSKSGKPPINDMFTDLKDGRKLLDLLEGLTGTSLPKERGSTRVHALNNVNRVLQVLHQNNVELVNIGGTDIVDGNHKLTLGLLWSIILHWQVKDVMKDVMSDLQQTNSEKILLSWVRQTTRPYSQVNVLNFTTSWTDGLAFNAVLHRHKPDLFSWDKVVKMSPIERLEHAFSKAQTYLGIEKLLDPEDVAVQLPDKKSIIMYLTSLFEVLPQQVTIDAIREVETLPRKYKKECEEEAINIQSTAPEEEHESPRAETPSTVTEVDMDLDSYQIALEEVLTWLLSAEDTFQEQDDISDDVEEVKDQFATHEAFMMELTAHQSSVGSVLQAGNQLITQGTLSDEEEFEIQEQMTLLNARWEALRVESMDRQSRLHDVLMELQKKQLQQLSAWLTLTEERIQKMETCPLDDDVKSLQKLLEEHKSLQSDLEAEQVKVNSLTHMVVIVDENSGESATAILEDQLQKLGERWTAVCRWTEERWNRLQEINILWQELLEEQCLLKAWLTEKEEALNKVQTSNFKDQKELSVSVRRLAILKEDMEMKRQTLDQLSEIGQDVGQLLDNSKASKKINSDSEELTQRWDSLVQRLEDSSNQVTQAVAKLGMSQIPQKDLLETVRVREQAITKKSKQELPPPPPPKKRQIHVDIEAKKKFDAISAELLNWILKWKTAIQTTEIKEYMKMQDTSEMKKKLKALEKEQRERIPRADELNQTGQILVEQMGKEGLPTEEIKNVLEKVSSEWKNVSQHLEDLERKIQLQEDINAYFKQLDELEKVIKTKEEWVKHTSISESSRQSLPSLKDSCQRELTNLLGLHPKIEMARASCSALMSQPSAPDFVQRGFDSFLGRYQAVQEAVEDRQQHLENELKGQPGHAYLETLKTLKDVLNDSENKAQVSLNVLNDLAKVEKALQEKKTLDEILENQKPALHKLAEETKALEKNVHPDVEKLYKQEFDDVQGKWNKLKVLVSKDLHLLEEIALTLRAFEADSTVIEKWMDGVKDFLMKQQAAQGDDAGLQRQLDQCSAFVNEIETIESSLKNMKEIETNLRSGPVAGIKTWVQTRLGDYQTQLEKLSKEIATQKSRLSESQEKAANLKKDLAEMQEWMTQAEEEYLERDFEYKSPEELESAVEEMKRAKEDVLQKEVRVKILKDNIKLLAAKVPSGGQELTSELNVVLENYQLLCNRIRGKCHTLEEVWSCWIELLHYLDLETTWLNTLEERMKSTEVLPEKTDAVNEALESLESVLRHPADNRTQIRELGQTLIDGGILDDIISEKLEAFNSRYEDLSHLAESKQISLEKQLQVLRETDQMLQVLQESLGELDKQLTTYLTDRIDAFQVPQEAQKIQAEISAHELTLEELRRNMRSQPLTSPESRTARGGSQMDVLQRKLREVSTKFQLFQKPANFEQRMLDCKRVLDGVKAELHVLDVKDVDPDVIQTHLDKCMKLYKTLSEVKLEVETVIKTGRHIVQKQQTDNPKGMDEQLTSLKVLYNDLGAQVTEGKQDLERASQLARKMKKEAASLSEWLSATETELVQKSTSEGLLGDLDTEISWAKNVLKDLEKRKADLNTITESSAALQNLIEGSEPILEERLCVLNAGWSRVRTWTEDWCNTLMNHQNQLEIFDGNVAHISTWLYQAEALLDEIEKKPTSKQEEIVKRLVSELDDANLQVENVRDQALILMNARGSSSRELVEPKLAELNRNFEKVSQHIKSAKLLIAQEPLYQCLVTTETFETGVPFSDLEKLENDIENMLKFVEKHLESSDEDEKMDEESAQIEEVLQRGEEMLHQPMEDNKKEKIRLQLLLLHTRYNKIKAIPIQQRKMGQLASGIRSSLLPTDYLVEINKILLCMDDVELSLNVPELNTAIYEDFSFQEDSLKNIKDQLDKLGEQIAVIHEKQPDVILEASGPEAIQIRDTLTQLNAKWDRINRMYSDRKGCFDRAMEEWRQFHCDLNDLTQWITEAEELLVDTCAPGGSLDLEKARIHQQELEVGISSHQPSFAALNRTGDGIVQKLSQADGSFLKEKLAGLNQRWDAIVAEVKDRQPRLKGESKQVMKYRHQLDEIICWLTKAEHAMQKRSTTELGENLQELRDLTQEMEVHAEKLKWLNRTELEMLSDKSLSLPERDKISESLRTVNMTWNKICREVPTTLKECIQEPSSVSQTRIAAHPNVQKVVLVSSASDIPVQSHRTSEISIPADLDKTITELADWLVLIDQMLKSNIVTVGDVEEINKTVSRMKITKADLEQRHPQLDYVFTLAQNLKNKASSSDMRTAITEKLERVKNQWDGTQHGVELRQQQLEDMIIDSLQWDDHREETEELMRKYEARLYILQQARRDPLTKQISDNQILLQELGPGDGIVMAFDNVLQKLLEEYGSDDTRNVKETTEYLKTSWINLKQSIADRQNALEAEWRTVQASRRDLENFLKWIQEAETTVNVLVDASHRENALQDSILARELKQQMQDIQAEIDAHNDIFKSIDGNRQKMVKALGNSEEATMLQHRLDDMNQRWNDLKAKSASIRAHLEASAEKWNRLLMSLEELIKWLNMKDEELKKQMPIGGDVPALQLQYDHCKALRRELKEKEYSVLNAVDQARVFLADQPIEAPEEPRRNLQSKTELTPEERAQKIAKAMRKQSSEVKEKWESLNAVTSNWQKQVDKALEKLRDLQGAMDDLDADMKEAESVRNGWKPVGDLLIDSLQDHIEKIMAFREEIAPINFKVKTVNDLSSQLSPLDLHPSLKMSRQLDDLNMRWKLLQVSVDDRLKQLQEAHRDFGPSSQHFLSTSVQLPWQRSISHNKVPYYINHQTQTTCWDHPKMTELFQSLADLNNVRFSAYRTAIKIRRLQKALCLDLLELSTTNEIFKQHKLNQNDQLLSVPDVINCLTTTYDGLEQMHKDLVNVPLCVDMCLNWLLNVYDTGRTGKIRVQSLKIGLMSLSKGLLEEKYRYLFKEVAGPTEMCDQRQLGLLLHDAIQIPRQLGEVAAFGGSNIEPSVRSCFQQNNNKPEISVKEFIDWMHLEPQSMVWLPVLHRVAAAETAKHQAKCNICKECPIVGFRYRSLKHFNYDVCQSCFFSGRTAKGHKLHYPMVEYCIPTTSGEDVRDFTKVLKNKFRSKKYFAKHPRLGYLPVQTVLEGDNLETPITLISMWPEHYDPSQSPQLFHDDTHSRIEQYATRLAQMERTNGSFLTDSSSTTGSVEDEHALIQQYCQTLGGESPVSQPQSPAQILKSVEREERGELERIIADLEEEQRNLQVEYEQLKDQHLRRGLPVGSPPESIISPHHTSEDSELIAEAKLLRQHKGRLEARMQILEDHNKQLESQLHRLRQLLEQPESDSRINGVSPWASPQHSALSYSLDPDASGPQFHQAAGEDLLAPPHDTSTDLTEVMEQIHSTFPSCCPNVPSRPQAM

Row | pEC50 [1] | pEC50 [2] | SMILES
1 | 6.43 | < 5.00 | CCS(=O)(=O)c1ccc2oc(-c3ccc4c(c3)C=C[C@H](O)[C@H]4O)nc2c1
2 | 6.92 | 5.08 | CCS(=O)(=O)c1ccc2oc(-c3ccc4c(c3)[C@@H](O)[C@H](O)C=C4)nc2c1
3 | 6.96 | 5.89 | CCS(=O)(=O)c1ccc2oc(-c3ccc4ccccc4c3)nc2c1 [BMN 195]
